# According to ChEMBL document CHEMBL4689842, “EUbOPEN Chemogenomics Library wave 1” (2021):
# Test system: HEK-293T
# Assay: Multiplex assay against HEK293T;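 as to Population Tubulin-Different-Phenotype (%): share of the cells with healthy nuclei that show this phenotype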
# Format: toxicity, cell-based
# Conditions: human
# In short: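 At seeding, live cells were stained with Hoechst33342, BioTracker Green Microtubule Cytoskeleton Dye, MitoTracker Red and Annexin V Alexa Fluor 680. After compound addition they were imaged on a CQ1 microscope at 37°C and 5% CO2, and CellPathfinder machine-learning gating sorted them into Hoechst high-intensity objects or normal cells, with normal cells further split into healthy, pyknosed or fragmented nuclei and pyknosed cells into mitotic or apoptotic. Tubulin, mitochondrial-mass and membrane-permeability phenotypes are given as per cents of cells with healthy nuclei.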
# [1] = 12 h, 1 µM, compound concentration 1 uM, replicate 1
# [2] = 12 h, 1 µM, compound concentration 1 uM, replicate 2
# [3] = 12 h, 10 µM, compound concentration 10 uM, replicate 1
# [4] = 12 h, 10 µM, compound concentration 10 uM, replicate 2
# [5] = 24 h, 1 µM, compound concentration 1 uM, replicate 1
# [6] = 24 h, 1 µM, compound concentration 1 uM, replicate 2
# [7] = 24 h, 10 µM, compound concentration 10 uM, replicate 1
# [8] = 24 h, 10 µM, compound concentration 10 uM, replicate 2
smiles,measurement,setting,value
CCN(CC)CCCCNc1ncc2cc(-c3cc(OC)cc(OC)c3)c(NC(=O)NC(C)(C)C)nc2n1 [PD-173074],Population Apoptotic (%),[1],8%
same,Population Fragmented Nuclei (%),[1],79%
same,Population Healthy Nuclei (%),[1],8%
same,Population Hoechst High Intensity Objects (%),[1],69%
same,Population Membrane Permeable-Phenotype (%),[1],15%
same,Population Mitochondria Different-Phenotype (%),[1],31%
same,Population Mitotic Cells (%),[1],91%
same,Population Normal (%),[1],30%
same,Population Pyknosed Nuclei (%),[1],11%
same,Population Tubulin-Different-Phenotype (%),[1],42%
same,Total Cell Count,[1],685
same,Population Apoptotic (%),[2],6%
same,Population Fragmented Nuclei (%),[2],80%
same,Population Healthy Nuclei (%),[2],1%
same,Population Hoechst High Intensity Objects (%),[2],80%
same,Population Membrane Permeable-Phenotype (%),[2],66%
same,Population Mitochondria Different-Phenotype (%),[2],0%
same,Population Mitotic Cells (%),[2],93%
same,Population Normal (%),[2],19%
same,Population Pyknosed Nuclei (%),[2],17%
same,Population Tubulin-Different-Phenotype (%),[2],66%
same,Total Cell Count,[2],917
same,Population Fragmented Nuclei (%),[3],29%
same,Population Healthy Nuclei (%),[3],52%
same,Population Hoechst High Intensity Objects (%),[3],48%
same,Population Membrane Permeable-Phenotype (%),[3],26%
same,Population Mitochondria Different-Phenotype (%),[3],6%
same,Population Normal (%),[3],51%
same,Population Pyknosed Nuclei (%),[3],17%
same,Population Tubulin-Different-Phenotype (%),[3],33%
same,Total Cell Count,[3],693
same,Population Apoptotic (%),[4],28%
same,Population Fragmented Nuclei (%),[4],7%
same,Population Healthy Nuclei (%),[4],85%
same,Population Hoechst High Intensity Objects (%),[4],42%
same,Population Membrane Permeable-Phenotype (%),[4],22%
same,Population Mitochondria Different-Phenotype (%),[4],24%
same,Population Mitotic Cells (%),[4],71%
same,Population Normal (%),[4],57%
same,Population Pyknosed Nuclei (%),[4],7%
same,Population Tubulin-Different-Phenotype (%),[4],71%
same,Total Cell Count,[4],1213
same,Population Apoptotic (%),[5],32%
same,Population Fragmented Nuclei (%),[5],84%
same,Population Healthy Nuclei (%),[5],6%
same,Population Hoechst High Intensity Objects (%),[5],55%
same,Population Membrane Permeable-Phenotype (%),[5],36%
same,Population Mitochondria Different-Phenotype (%),[5],15%
same,Population Mitotic Cells (%),[5],68%
same,Population Normal (%),[5],44%
same,Population Pyknosed Nuclei (%),[5],8%
same,Population Tubulin-Different-Phenotype (%),[5],26%
same,Total Cell Count,[5],629
same,Population Apoptotic (%),[6],0%
same,Population Fragmented Nuclei (%),[6],91%
same,Population Healthy Nuclei (%),[6],1%
same,Population Hoechst High Intensity Objects (%),[6],60%
same,Population Membrane Permeable-Phenotype (%),[6],0%
same,Population Mitochondria Different-Phenotype (%),[6],20%
same,Population Mitotic Cells (%),[6],100%
same,Population Normal (%),[6],39%
same,Population Pyknosed Nuclei (%),[6],6%
same,Population Tubulin-Different-Phenotype (%),[6],60%
same,Total Cell Count,[6],891
same,Population Apoptotic (%),[7],28%
same,Population Fragmented Nuclei (%),[7],17%
same,Population Healthy Nuclei (%),[7],71%
same,Population Hoechst High Intensity Objects (%),[7],36%
same,Population Membrane Permeable-Phenotype (%),[7],25%
same,Population Mitochondria Different-Phenotype (%),[7],9%
same,Population Mitotic Cells (%),[7],71%
same,Population Normal (%),[7],63%
same,Population Pyknosed Nuclei (%),[7],11%
same,Population Tubulin-Different-Phenotype (%),[7],50%
same,Total Cell Count,[7],733
same,Population Apoptotic (%),[8],15%
same,Population Fragmented Nuclei (%),[8],16%
same,Population Healthy Nuclei (%),[8],80%
same,Population Hoechst High Intensity Objects (%),[8],27%
same,Population Membrane Permeable-Phenotype (%),[8],20%
same,Population Mitochondria Different-Phenotype (%),[8],6%
same,Population Mitotic Cells (%),[8],85%
same,Population Normal (%),[8],72%
same,Population Pyknosed Nuclei (%),[8],2%
same,Population Tubulin-Different-Phenotype (%),[8],58%
same,Total Cell Count,[8],1994
